The target of experiment [1] is Mitogen-activated protein kinase 10 (Rattus norvegicus) (UniProt P49187). Briefly: Inhibition of rat c-Jun N-terminal kinase-3 at 30 uM. The method, boiled down:
(§1)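 Kinase activity assayed with ATP at 100 µM, deliberately higher than usual assay ATP levels because the inhibitors are assumed ATP-competitive. Results are reported as percent inhibition of each kinase.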

For experiment [2], the target named is Ca2+/calmodulin-dependent protein kinase II (CaM kinase II) (Rattus norvegicus) (UniProt P11275+P08413+P15791+P11730). The experiment can be described thus: Inhibition of rat Calcium/calmodulin-dependent protein kinase type II at 30 uM. The experiment is classed as protein assay. The method, boiled down: as §1
In experiment [3] the target is Mitogen-activated protein kinase 8 (Homo sapiens) (UniProt P45983). The experiment can be described thus: Inhibition of human c-Jun N-terminal kinase-1 alpha-1 at 30 uM. The method, boiled down: as §1
The target of experiment [4] is Glycogen synthase kinase-3 beta (Homo sapiens) (UniProt P49841). The experiment can be described thus: Inhibition of human Glycogen synthase kinase-3 beta at 30 uM. The method, boiled down:
as §1

The target in experiment [5] is Protein kinase C alpha type (Homo sapiens) (UniProt P17252). Briefly: Inhibition of human Protein kinase C alpha. On the set-up: concentration or dose not given beside the values. The note with it: concentration not given here.
In experiment [6] the target is Mitogen-activated protein kinase 9 (Homo sapiens) (UniProt P45984). Briefly: Inhibition of human c-Jun N-terminal kinase-2 alpha-2 at 30 uM. The method, boiled down: as §1
In experiment [7] the target is RAC-alpha serine/threonine-protein kinase (Homo sapiens) (UniProt P31749). The experiment can be described thus: Inhibition of human Protein kinase B alpha at 30 uM. The gist of the method:
as §1

The target of experiment [8] is Mitogen-activated protein kinase 1 (Homo sapiens) (UniProt P28482). Briefly: Inhibition of human Mitogen-activated protein kinase 2 at 30 uM. The method, boiled down:
as §1

The target of experiment [9] is Rho-associated protein kinase 2 (Homo sapiens) (UniProt O75116). The experiment can be described thus: Inhibition of human Rho-dependent protein kinase-II at 30 uM.
In experiment [10] the target is Tyrosine-protein kinase Lck (Homo sapiens) (UniProt P06239). The experiment can be described thus: Inhibition of human lymphocyte protein tyrosine kinase Lck at 30 uM. The method, boiled down: as §1
Experiment [11] has as its target RAF proto-oncogene serine/threonine-protein kinase (Homo sapiens) (UniProt P04049). The experiment can be described thus: Inhibition of human RAF proto-oncogene serine/threonine-protein kinase at 30 uM. The gist of the method: as §1
Experiment [12] addresses Mitogen-activated protein kinase 14 (Homo sapiens) (UniProt Q16539). Briefly: Inhibition of human stress-activated protein kinase-2 alpha (p38 MAP-kinase) at 30 uM. The gist of the method:
as §1

Experiment [13] addresses Dual specificity mitogen-activated protein kinase kinase 1 (Homo sapiens) (UniProt Q02750). Briefly: Inhibition of human Mitogen activated protein kinase kinase 1 (MEK1) at 30 uM. The gist of the method:
as §1

Experiment [14] concerns the target cAMP-dependent protein kinase (PKA) (Homo sapiens) (UniProt P22694+P17612+P22612). The experiment can be described thus: Inhibition of human cAMP-dependent protein kinase (PKA). The conditions noted are these: concentration not given here. Set-up: concentration or dose not given beside the values. Format: protein assay.

Sequence of Dual specificity mitogen-activated protein kinase kinase 1 (Homo sapiens) (Q02750 whole entry): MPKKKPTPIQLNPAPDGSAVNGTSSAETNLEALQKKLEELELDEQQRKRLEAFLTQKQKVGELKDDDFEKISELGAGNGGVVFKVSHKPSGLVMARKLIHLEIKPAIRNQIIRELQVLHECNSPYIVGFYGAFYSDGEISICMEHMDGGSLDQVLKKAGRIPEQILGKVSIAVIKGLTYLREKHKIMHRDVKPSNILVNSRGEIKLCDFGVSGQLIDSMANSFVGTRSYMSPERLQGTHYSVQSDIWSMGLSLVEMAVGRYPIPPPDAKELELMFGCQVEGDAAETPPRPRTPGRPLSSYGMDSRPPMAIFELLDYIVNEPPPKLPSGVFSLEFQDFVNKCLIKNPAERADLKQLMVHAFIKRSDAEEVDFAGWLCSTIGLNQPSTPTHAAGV
Sequence of Rho-associated protein kinase 2 (Homo sapiens) (O75116 whole entry, looked up): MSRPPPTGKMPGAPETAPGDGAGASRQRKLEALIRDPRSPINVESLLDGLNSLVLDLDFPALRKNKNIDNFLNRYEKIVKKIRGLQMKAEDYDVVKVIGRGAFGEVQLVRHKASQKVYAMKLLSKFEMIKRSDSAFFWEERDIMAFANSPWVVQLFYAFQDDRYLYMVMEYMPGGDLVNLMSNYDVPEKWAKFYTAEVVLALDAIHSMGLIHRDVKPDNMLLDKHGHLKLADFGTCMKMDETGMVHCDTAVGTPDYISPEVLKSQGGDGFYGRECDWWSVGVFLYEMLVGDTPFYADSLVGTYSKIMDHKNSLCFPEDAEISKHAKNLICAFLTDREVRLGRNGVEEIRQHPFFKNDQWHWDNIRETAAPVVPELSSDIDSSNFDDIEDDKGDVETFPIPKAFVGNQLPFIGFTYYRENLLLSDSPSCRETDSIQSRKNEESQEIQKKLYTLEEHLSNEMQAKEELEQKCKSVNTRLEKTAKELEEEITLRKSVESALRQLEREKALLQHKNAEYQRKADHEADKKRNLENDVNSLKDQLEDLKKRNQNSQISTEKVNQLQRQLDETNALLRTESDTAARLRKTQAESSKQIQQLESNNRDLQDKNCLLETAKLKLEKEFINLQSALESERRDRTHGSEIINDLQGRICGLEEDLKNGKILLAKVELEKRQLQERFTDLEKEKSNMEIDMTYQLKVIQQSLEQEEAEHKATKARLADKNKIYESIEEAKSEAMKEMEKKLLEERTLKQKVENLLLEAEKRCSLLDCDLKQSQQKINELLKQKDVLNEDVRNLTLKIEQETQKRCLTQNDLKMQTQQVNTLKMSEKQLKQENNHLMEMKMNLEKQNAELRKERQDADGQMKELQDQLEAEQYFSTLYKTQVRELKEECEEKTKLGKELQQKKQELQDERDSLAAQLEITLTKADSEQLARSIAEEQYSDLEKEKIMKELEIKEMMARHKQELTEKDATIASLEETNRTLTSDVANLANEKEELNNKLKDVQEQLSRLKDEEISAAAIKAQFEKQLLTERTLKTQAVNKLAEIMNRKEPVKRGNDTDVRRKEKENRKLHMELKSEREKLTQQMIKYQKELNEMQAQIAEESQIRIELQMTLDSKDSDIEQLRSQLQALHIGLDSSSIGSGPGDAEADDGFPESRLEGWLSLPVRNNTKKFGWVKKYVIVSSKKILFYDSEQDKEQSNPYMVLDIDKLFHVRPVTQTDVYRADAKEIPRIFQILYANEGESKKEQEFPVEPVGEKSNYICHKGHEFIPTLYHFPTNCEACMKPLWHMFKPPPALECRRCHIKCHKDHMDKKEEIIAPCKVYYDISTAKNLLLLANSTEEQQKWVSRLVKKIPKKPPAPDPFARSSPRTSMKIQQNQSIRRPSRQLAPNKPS
Sequence of Mitogen-activated protein kinase 8 (Homo sapiens) (P45983 whole entry): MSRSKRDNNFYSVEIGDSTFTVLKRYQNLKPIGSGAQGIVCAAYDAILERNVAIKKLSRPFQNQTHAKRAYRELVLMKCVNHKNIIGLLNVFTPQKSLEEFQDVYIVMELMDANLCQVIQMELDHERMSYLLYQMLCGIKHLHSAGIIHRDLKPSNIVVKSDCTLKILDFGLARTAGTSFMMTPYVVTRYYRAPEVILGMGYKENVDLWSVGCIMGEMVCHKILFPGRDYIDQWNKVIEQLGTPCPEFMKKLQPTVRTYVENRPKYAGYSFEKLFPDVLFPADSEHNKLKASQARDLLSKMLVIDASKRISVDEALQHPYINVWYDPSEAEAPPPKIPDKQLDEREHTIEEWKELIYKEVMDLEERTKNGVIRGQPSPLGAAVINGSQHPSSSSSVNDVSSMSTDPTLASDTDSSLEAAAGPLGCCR
Sequence of Mitogen-activated protein kinase 14 (Homo sapiens) (Q16539 whole entry): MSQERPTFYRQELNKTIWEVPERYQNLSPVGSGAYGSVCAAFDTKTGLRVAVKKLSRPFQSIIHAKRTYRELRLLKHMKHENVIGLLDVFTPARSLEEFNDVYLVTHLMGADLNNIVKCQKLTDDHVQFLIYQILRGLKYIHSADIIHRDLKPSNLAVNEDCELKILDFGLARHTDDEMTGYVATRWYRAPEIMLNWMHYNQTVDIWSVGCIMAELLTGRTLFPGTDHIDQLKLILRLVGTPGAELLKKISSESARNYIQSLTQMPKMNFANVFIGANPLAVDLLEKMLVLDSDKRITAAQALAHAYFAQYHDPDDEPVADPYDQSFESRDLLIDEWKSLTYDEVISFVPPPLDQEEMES
Sequence of Glycogen synthase kinase-3 beta (Homo sapiens) (P49841 whole entry, looked up): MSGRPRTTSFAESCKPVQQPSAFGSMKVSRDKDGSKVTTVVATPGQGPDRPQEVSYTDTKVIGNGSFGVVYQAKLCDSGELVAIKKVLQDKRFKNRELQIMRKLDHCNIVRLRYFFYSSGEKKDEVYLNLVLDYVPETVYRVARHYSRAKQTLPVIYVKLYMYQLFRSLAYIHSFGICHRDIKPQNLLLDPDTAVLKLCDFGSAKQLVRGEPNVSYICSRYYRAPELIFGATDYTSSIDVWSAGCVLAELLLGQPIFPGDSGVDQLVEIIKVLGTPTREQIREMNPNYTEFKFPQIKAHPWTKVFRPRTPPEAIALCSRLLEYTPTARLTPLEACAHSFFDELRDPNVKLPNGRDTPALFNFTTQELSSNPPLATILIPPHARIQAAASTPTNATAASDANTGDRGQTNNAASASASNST
Sequence of Mitogen-activated protein kinase 9 (Homo sapiens) (P45984 whole entry, looked up): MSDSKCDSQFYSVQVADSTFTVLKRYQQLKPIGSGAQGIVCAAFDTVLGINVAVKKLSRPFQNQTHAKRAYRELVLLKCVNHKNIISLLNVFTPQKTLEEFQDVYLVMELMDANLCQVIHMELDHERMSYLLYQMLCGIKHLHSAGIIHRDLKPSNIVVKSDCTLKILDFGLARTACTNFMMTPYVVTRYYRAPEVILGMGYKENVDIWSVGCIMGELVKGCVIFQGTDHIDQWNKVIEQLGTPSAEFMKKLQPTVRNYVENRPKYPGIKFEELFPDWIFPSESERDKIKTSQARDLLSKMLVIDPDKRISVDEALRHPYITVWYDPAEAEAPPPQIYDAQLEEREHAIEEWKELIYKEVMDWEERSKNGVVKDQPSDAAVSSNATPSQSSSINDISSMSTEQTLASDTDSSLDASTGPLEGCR
Sequence of RAF proto-oncogene serine/threonine-protein kinase (Homo sapiens) (P04049 whole entry): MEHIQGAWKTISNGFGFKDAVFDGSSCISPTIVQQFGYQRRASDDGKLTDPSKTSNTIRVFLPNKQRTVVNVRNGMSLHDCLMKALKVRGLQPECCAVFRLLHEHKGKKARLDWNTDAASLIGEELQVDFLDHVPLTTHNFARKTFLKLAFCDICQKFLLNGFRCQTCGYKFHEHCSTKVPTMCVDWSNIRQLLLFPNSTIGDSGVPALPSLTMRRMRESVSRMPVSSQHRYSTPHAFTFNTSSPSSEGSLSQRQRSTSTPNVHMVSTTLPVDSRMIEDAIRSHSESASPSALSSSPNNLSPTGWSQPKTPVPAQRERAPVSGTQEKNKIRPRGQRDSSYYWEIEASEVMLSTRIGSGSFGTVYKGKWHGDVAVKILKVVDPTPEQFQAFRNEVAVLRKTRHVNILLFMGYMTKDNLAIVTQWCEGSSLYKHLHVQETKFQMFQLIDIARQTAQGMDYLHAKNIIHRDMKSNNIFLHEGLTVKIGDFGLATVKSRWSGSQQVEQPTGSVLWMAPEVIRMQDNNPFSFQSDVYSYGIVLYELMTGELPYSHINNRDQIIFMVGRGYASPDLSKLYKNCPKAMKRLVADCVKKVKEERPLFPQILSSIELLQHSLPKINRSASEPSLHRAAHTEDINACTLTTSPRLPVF

For `CSc1ccc(-c2nc3c(Sc4ccc(F)cc4)ncnc3n2C)cc1`, the inhibition in experiment [1] was 3%; in experiment [2] it was 7%; in experiment [3], 3%; in experiment [4], 5%; in experiment [5], 0%; in experiment [6], 5%. For the same compound, the inhibition in experiment [7] worked out at 0%; in [8], 0%; in experiment [9], 0%; in [10], 1%; in experiment [11], 1%; in experiment [12], 15%. The inhibition in [13] was found to be 4%; in experiment [14], 0%.
For `Nc1[nH]cnc2ncnc1-2`, the inhibition stood at 10% in experiment [1]; 0% in experiment [2]; 0% in experiment [3]; 0% in experiment [4]; 6% in experiment [5]; 0% in experiment [6]. For the same compound, the inhibition in [7] was found to be 0%; in [8], 17%; in [9], 28%; in experiment [10], 19%; in experiment [11] it was 14%; in experiment [12], 7%. Moreover, the figures for the inhibition in experiment [13] and in [14] were 9% and 14%, respectively.
Regarding `Cn1cnc2c(/C=C/c3ccccc3)ncnc21`, the inhibition in [1] came out at 8%; in experiment [2], 4%; in experiment [3], 0%; in experiment [4], 0%; in experiment [5], 7%; in experiment [6], 0%. Moreover, the inhibition in experiment [7] stood at 0%; in experiment [8], 0%; in [9], 0%; in experiment [10], 1%; in experiment [11], 8%; in [12] it was 12%. Also, the inhibition in experiment [13] and in [14] was 0% in each case.
Take `Fc1ccc(Cc2[nH]cnc3ncnc2-3)cc1`: the inhibition worked out at 0% in experiment [1]; 8% in [2]; 0% in experiment [3]; 2% in experiment [4]; 0% in experiment [5]; 0% in experiment [6]. Moreover, the inhibition is 3% in experiment [7]; 0% in [8]; 2% in [9]; 0% in experiment [10]; 0% in experiment [11]; 1% in experiment [12]. Besides, the inhibition in experiment [13] and in experiment [14] was 0% in each case.
As to `Nc1ncnc2c1ncn2Cc1ccc(F)cc1`, the inhibition in [1] is 9%; in [2], 9%; in experiment [3], 0%; in [4], 5%; in experiment [5], 16%; in [6] it was 0%. The inhibition in [7] is 0%; in [8] it was 0%; in experiment [9], 0%; in experiment [10], 22%; in experiment [11], 16%; in [12], 8%. Moreover, the inhibition turned out to be 7% in experiment [13] and 0% in [14].
As for `Cn1c(-c2ccccc2)nc2c(Sc3ccccc3)ncnc21`, the inhibition in experiment [1] was 12%; in [2] it was 1%; in experiment [3], 0%; in [4] it was 0%; in [5], 13%; in [6], 0%. The inhibition was determined as 42% in experiment [7]; 0% in experiment [8]; 1% in experiment [9]; 5% in [10]; 12% in experiment [11]; 44% in experiment [12]. For the same compound, the inhibition in [13] came to 4%; in experiment [14], 3%.
For `Cn1c(-c2ccccc2)nc2c(Sc3ccc(F)cc3)ncnc21`, the inhibition in experiment [1] was found to be 16%; in experiment [2], 8%; in [3], 2%; in [4], 22%; in experiment [5], 17%; in experiment [6], 0%. Moreover, the inhibition in experiment [7] was 29%; in experiment [8], 1%; in [9] it was 9%; in experiment [10], 20%; in experiment [11] it was 14%; in [12], 29%. The inhibition in experiment [13] is 7%; in experiment [14], 3%.
Take `CSc1ccc(-c2nc3c(Sc4ccccc4)ncnc3n2C)cc1`: the inhibition was found to be 0% in experiment [1]; 0% in [2]; 0% in experiment [3]; 3% in [4]; 0% in experiment [5]; 1% in experiment [6]. Besides, the inhibition came to 5% in [7]; 0% in experiment [8]; 0% in experiment [9]; 0% in experiment [10]; 5% in experiment [11]; 11% in experiment [12]. Besides, the inhibition in experiment [13] came to 4%; in experiment [14] it was 0%.
In the case of `Cn1c(-c2ccc(S(C)(=O)=O)cc2)nc2c(Sc3ccc(F)cc3)ncnc21`, the inhibition was 5% in experiment [1]; 0% in [2]; 0% in [3]; 0% in experiment [4]; 7% in experiment [5]; 2% in experiment [6]. Also, the inhibition in [7] is 4%; in experiment [8], 0%; in experiment [9] it was 0%; in experiment [10], 10%; in experiment [11], 6%; in experiment [12] it was 19%. In addition, the inhibition stood at 0% in experiment [13] and 3% in experiment [14].
On to `c1ccc(Cc2[nH]cnc3ncnc2-3)cc1`, for which the inhibition came out at 30% in experiment [1]; 2% in [2]; 0% in [3]; 5% in experiment [4]; 7% in experiment [5]; 0% in [6]. The inhibition stood at 0% in experiment [7]; 3% in [8]; 1% in [9]; 0% in experiment [10]; 9% in experiment [11]; 8% in experiment [12]. Besides, the values for the inhibition in experiment [13] and in experiment [14] were 3% and 7%, respectively.
For `Fc1ccc(Oc2[nH]cnc3ncnc2-3)cc1`, the inhibition in experiment [1] was found to be 0%; in [2] it was 0%; in experiment [3], 0%; in experiment [4], 0%; in experiment [5], 3%; in [6], 0%. The inhibition turned out to be 0% in [7]; 0% in [8]; 9% in [9]; 0% in experiment [10]; 1% in [11]; 18% in experiment [12]. Besides, the inhibition in experiment [13] and in experiment [14] was 0% each time.
Turning to `Fc1ccc(-[n+]2c[nH]c3ncncc32)cc1`, the inhibition in experiment [1] is 4%; in experiment [2] it was 0%; in [3], 1%; in [4], 0%; in experiment [5], 2%; in experiment [6] it was 0%. Moreover, the inhibition is 0% in [7]; 0% in experiment [8]; 2% in experiment [9]; 9% in experiment [10]; 0% in experiment [11]; 0% in experiment [12]. The inhibition in experiment [13] and in [14] was 0% each time.
On to `Fc1ccc(Sc2ncnc3[nH]cnc23)cc1`, for which the inhibition in [1] was 8%; in experiment [2], 0%; in experiment [3], 0%; in experiment [4], 0%; in experiment [5] it was 9%; in [6], 1%. Further, the inhibition was 0% in [7]; 12% in [8]; 37% in [9]; 13% in [10]; 29% in experiment [11]; 72% in experiment [12]. In addition, the inhibition in [13] came to 2%; in experiment [14], 10%.
On to `Fc1ccc(Nc2[nH]cnc3ncnc2-3)cc1`, for which the inhibition in [1] is 10%; in experiment [2], 2%; in [3], 13%; in [4], 0%; in experiment [5], 17%; in experiment [6], 0%. Besides, the inhibition is 18% in [7]; 48% in experiment [8]; 52% in experiment [9]; 42% in experiment [10]; 24% in [11]; 30% in experiment [12]. The inhibition is 34% in [13] and 40% in experiment [14].

The term inhibition denotes the share of the control response that was lost under treatment.

For the origin of these results see ChEMBL document CHEMBL1141882, “Synthesis and biological testing of purine derivatives as potential ATP-competitive kinase inhibitors” (J Med Chem, 2005).
